# Publication PMC4109024 (Nature communications, 2014)
# Entries after “also recorded” stand apart in the source; their conditions may differ.
# Experiments:
# [1] = tested on: CNGB3-MYC expressing HEK293T cells; assay: Biotin-z13 localization / endosome-escaping activity; format: cell-based; conditions: 37°C, 30 min, biotin-z13 in presence of HLAH-z13; Alexa 488-avidin
# [2] = tested on: CNGB3-MYC expressing HEK293T cells; assay: TUNEL apoptosis assay, CNGB3-MYC HEK293T cells; format: cell-based
# Method in brief: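 HEK293T cells transfected with CNGB3–MYC were cultured for 20 h at 37 °C with one of these treatments: no peptide; targeting peptide, 100 μg/ml; pro-apoptotic peptide, 100 μg/ml; its conjugate, 100 μg/ml; endosome-escaping conjugate, 25 μg/ml; or conjugates at 100 plus 25 μg/ml. Stocks were 100 μg/μl in DMSO. Apoptosis was detected by immunoperoxidase TUNEL.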
# [3] = tested on: CNGB3-Myc transfected A431 cells; assay: Cell viability assay, CNGB3-positive A431 cells; format: cell-based; conditions: 37°C, 6 hours, ATP by CellTiter Glo; for Concentration above which cell viability was affected, CNGB3-positive A431: single peptide
# Method in brief: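 CNGB3–MYC-transfected A431 cells, with untransfected CNGB3-negative A431 as control, grown in DME/F12 with 10% FCS. Cells were exposed to single peptides or the two-peptide combination at a range of concentrations for 6 h at 37 °C. Peptide stocks were 100 μg/μl in DMSO, and a DMSO-only control was run at 0.01% final. Viability was read as ATP content by CellTiter Glo luminescence.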
# [4] = tested on: CNGB3-expressing A431 cells; assay: Inhibition of KLAK-z13 plus HLA-z13 cytotoxicity by z13 / palmitoyl-z13; format: cell-based; conditions: KLAK-z13 100 μg/ml + HLA-z13 25 μg/ml, 37 °C, 6 hours; average of triplicate; repeated three times
# [5] = tested on: Ishikawa cell surface proteins; assay: z13 affinity isolation of biotinylated Ishikawa cell surface proteins; format: binding, human; conditions: biotinylated Ishikawa lysate; z13 peptide 1 mg/ml elution; avidin blot
# Method in brief: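 Ishikawa monolayers were surface-biotinylated with sulpho-NHS-LC-biotin (0.5 mg/ml in PBS, 30 min) and solubilized at 4 °C in TBS with 50 mM octyl-thio-glucoside and protease inhibitors. Lysate was precleared on agarose for 2 h at 4 °C, then bound to peptide-conjugated agarose. Elution used peptide at 1 mg/ml, with an irrelevant peptide as control. Eluates were analysed by SDS–PAGE, peroxidase-avidin blot and chemiluminescence.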
# [6] = tested on: human endometrial adenocarcinoma Ishikawa cells; assay: Phage binding/internalization to Ishikawa cells; format: cell-based; conditions: cloned phage, 37°C, 30 min; plaque forming assay; repeated three times
# Method in brief: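 Phage clones came from a T7 library of linear 9-mer peptides. Each selection round had two steps: 1 h in vivo subtraction in female mouse peritoneum, then 30 min internalization into Ishikawa monolayers at 37 °C. Clones from three such rounds were each added to Ishikawa monolayers, or A431 controls, for 30 min at 37 °C. Internalized phage was counted by plaque assay, and binding was expressed as plaques recovered relative to phage added.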
Sequence,Effect on biotin-z13 localization (endosome-escaping activity) [1],"Apoptosis of CNGB3-expressing HEK293T cells, HLAH-z13 25 μg/ml ([2]; 25 μg/ml, 37°C, 20 hours, TUNEL)","Cell viability, CNGB3-positive A431 [3]","Concentration above which cell viability was affected, CNGB3-positive A431 [3]","Apoptosis of CNGB3-MYC transfected HEK293T cells, dKLAK-z13 alone ([2]; culture medium of transfected cells, concentration not given)",Blocking of cytotoxicity of KLAK-z13 plus HLA-z13 [4],Protein bound to z13 beads and eluted by z13 peptide [5],Binding strength to Ishikawa cells among phage clones [6]
HLAHLAHHLAHLAHHLAHVRRADNRPG [HLAH-z13],diffuse cytoplasmic signals,did not undergo apoptosis,cell viability was not affected except at high concentrations,> 50 µg/mL,,,,
KLAKLAKKLAKLAKKLAKVRRADNRPG [dKLAK-z13],,,cell viability was not affected except at high concentrations,> 200 µg/mL,apoptosis was not induced; also recorded: did not induce apoptosis,,,
VRRADNRPG [z13],,,cell viability was not affected,,,blocked,single 68 kDa protein,the strongest binder
